# Measurements reported in ChEMBL document CHEMBL1132408, “Novel lipoamino acid- and liposaccharide-based system for peptide delivery: application for oral administration of tumor-selective somatostatin analogues” (J Med Chem, 1999).
# Columns and labels:
# Type in all cases: functional, Homo sapiens
# [1] = test system: Faza 967 clone 2; assay: The compound was tested in vitro for antiproliferative activity against Faza 967 clone2 tumor cell lines; parameters: concentration or dose not given beside the values
# [2] = test system: Faza 967 cell clone 2/T1; assay: The compound was tested in vitro for antiproliferative activity against Faza 967 clone2/T1 tumor cell lines; parameters: concentration or dose not given beside the values
# [3] = test system: A-431; assay: (§1) The compound was tested in vitro for antiproliferative activity against A431 tumor cell lines; parameters: concentration or dose not given beside the values
# Outline: (§2)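 Human tumor cell lines were exposed to the conjugates for 24 h at 50 µg/mL. Surviving cells converted the tetrazolium salt MTT to formazan, and OD was read at 570 nm. Values are percent inhibition relative to untreated cells (0%), given as the mean ± SD of at least three parallels. The methods also list 20, 50 and 100 µg/mL and 24 or 48 h exposures.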
# [4] = test system: A2058; assay: The compound was tested in vitro for antiproliferative activity against A2058 tumor cell lines; parameters: concentration or dose not given beside the values; outline: as §2
# [5] = test system: HT-29; assay: The compound was tested in vitro for antiproliferative activity against HT-29 tumor cell lines; parameters: concentration or dose not given beside the values; outline: as §2
# [6] = test system: SW-620; assay: The compound was tested in vitro for antiproliferative activity against […] tumor cell lines; outline: as §2
# [7] = test system: A-431; assay: as §1; outline: as §2
# [8] = test system: PC-3; assay: The compound was tested in vitro for antiproliferative activity against PC3 tumor cell lines; outline: as §2
SMILES,Inhibition [1] [%],Inhibition [2] [%],Inhibition [3] [%],Inhibition [4] [%],Inhibition [5] [%],Inhibition [6] [%],Inhibition [7] [%],Inhibition [8] [%]
CCCCCCCCCCC(N)C(=O)NCC(=O)NCC(=O)N[C@H](Cc1ccccc1)C(=O)N[C@H]1CSSC[C@@H](C(=O)N[C@H](C(N)=O)[C@@H](C)O)NC(=O)[C@H](CCCCN)NC(=O)[C@@H](Cc2c[nH]c3ccccc23)NC(=O)[C@H](c2ccc(O)cc2)NC1=O (some centres not stated),33,43,48,35,50,–,–,–
"C[C@@H](O)[C@H](NC(=O)C1CSSCC(NC(=O)[C@H](N)Cc2ccccc2)C(=O)N[C@@H](c2ccc(O)cc2)C(=O)NC(Cc2c[nH]c3ccccc23)C(=O)N[C@@H](CCCCN)C(=O)N1)C(N)=O (single isomer, unassigned)",100,100,–,96,76,90,100,90
CCCCCCCCCCCCC(N[C@H](Cc1ccccc1)C(=O)N[C@@H](CSCNC(C)=O)C(=O)N[C@H](C(=O)N[C@H](Cc1c[nH]c2ccccc12)C(=O)N[C@@H](CCCCN)C(=O)N[C@@H](CSCNC(C)=O)C(=O)N[C@H](C(N)=O)[C@@H](C)O)c1ccc(O)cc1)C(=O)NC1OC(O)C(O)C(O)C1O (some centres not stated),61,50,32,62,39,–,–,–
CCCCCCCCCCCCCCCCC(N)C(=O)N[C@H](Cc1ccccc1)C(=O)N[C@@H](CSCNC(C)=O)C(=O)N[C@H](C(=O)N[C@H](Cc1c[nH]c2ccccc12)C(=O)N[C@@H](CCCCN)C(=O)N[C@@H](CSCNC(C)=O)C(=O)N[C@H](C(N)=O)[C@@H](C)O)c1ccc(O)cc1 (some centres not stated),93,88,83,60,20,–,–,–
CCCCCCCCC(N)C(=O)NC(CCCCCCCC)C(=O)N[C@H](Cc1ccccc1)C(=O)N[C@@H](CSCNC(C)=O)C(=O)N[C@H](C(=O)N[C@H](Cc1c[nH]c2ccccc12)C(=O)N[C@@H](CCCCN)C(=O)N[C@@H](CSCNC(C)=O)C(=O)N[C@H](C(N)=O)[C@@H](C)O)c1ccc(O)cc1 (some centres not stated),96,95,–,68,60,–,–,–
CCCCCCCCCCCCC(NC(=O)CCC(=O)NC1OC(O)C(O)C(O)C1O)C(=O)N[C@H](Cc1ccccc1)C(=O)N[C@H]1CSSC[C@@H](C(=O)N[C@H](C(N)=O)[C@@H](C)O)NC(=O)[C@H](CCCCN)NC(=O)[C@@H](Cc2c[nH]c3ccccc23)NC(=O)[C@H](c2ccc(O)cc2)NC1=O (some centres not stated),–,–,–,100,30,–,–,55
CC(=O)NCSC[C@H](NC(=O)[C@H](N)Cc1ccccc1)C(=O)N[C@H](C(=O)N[C@H](Cc1c[nH]c2ccccc12)C(=O)N[C@@H](CCCCN)C(=O)N[C@@H](CSCNC(C)=O)C(=O)N[C@H](C(=O)NC1OC(C(N)=O)C(O)C(O)C1O)[C@@H](C)O)c1ccc(O)cc1 (some centres not stated),93,90,90,88,85,–,–,–
CCCCCCCCCCCCCCCCCCC(N)C(=O)N[C@H](Cc1ccccc1)C(=O)N[C@@H](CSCNC(C)=O)C(=O)N[C@H](C(=O)N[C@H](Cc1c[nH]c2ccccc12)C(=O)N[C@@H](CCCCN)C(=O)N[C@@H](CSCNC(C)=O)C(=O)N[C@H](C(N)=O)[C@@H](C)O)c1ccc(O)cc1 (some centres not stated),71,87,–,34,50,–,–,–
CCCCCCCCCCCCC(N)C(=O)N[C@H](Cc1ccccc1)C(=O)N[C@@H](CSCNC(C)=O)C(=O)N[C@H](C(=O)N[C@H](Cc1c[nH]c2ccccc12)C(=O)N[C@@H](CCCCN)C(=O)N[C@@H](CSCNC(C)=O)C(=O)N[C@H](C(=O)NC1OC(C(N)=O)C(O)C(O)C1O)[C@@H](C)O)c1ccc(O)cc1 (some centres not stated),23,17,10,2,18,–,–,–
CCCCCCCCCCC(N)C(=O)N[C@H](Cc1ccccc1)C(=O)N[C@H]1CSSC[C@@H](C(=O)N[C@H](C(N)=O)[C@@H](C)O)NC(=O)[C@H](CCCCN)NC(=O)[C@@H](Cc2c[nH]c3ccccc23)NC(=O)[C@H](c2ccc(O)cc2)NC1=O (some centres not stated),–,–,–,–,–,65,–,5
CC(=O)NCSC[C@H](NC(=O)[C@H](N)Cc1ccccc1)C(=O)N[C@H](C(=O)N[C@H](Cc1c[nH]c2ccccc12)C(=O)N[C@@H](CCCCN)C(=O)N[C@@H](CSCNC(C)=O)C(=O)N[C@H](C(N)=O)[C@@H](C)O)c1ccc(O)cc1,10,0,34,30,80,–,–,–
CCCCCCCCC(N)C(=O)N[C@H](Cc1ccccc1)C(=O)N[C@H]1CSSC[C@@H](C(=O)N[C@H](C(N)=O)[C@@H](C)O)NC(=O)[C@H](CCCCN)NC(=O)[C@@H](Cc2c[nH]c3ccccc23)NC(=O)[C@H](c2ccc(O)cc2)NC1=O (some centres not stated),–,–,–,–,–,95,–,42
CCCCCCCCCCC(N)C(=O)N[C@H](Cc1ccccc1)C(=O)N[C@@H](CSCNC(C)=O)C(=O)N[C@H](C(=O)N[C@H](Cc1c[nH]c2ccccc12)C(=O)N[C@@H](CCCCN)C(=O)N[C@@H](CSCNC(C)=O)C(=O)N[C@H](C(=O)NC1OC(C(N)=O)C(O)C(O)C1O)[C@@H](C)O)c1ccc(O)cc1 (some centres not stated),19,29,50,80,36,–,–,–
CCCCCCCCC(NC(=O)[C@@H](NC(=O)[C@H](CSCNC(C)=O)NC(=O)[C@H](CCCCN)NC(=O)[C@@H](Cc1c[nH]c2ccccc12)NC(=O)[C@@H](NC(=O)[C@H](CSCNC(C)=O)NC(=O)[C@H](N)Cc1ccccc1)c1ccc(O)cc1)[C@@H](C)O)C(=O)NCC(=O)O (some centres not stated),92,90,76,97,93,–,–,–
